From ChEMBL document CHEMBL3525968, “Use of transporter knockdown Caco-2 cells to investigate the in vitro efflux of statin drugs” (Drug Metab Dispos, 2011)

Key:
[1] = Apparent permeability of the compound in vector transfected human Caco2 cells at 10 uM up to 120 mins by reverse-phase liquid chromatography with triple-quadrupole tandem mass spectrometry analysis; type: ADME, cell-based; conditions: caco-2, 2 h
MRP2 [2] = assay: Apparent permeability from basolateral to apical side of MRP2 knockdown human Caco2 cells at 10 uM up to 120 mins by reverse-phase liquid chromatography with triple-quadrupole tandem mass spectrometry analysis; type: ADME, cell-based, Caco-2
Procedure, shortened: (§1)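 Knockdown verified by real-time PCR. Cells grown 3 weeks on collagen-coated polycarbonate Transwells. Bidirectional transport of 10 µM compound in HBSSg pH 7.4, with atenolol and propranolol co-dosed. Receiver sampled at 30–120 min, analysed by LC-MS/MS. Mean ± S.D., n = 3.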

[3] = Apparent permeability of the compound in MRP2 knockdown human Caco2 cells at 10 uM up to 120 mins by reverse-phase liquid chromatography with triple-quadrupole tandem mass spectrometry analysis; type: ADME, cell-based; conditions: caco-2, 2 h
[4] = Apparent permeability from basolateral to apical side of human Caco2 cells up to 120 mins by Michaelis-Menten equation analysis; type: ADME, cell-based, Caco-2
P-gp [5] = assay: Apparent permeability from basolateral to apical side of P-gp knockdown human Caco2 cells at 10 uM up to 120 mins by reverse-phase liquid chromatography with triple-quadrupole tandem mass spectrometry analysis; type: ADME, cell-based, Caco-2; procedure, shortened: as §1
[6] = Apparent permeability of the compound in BCRP knockdown human Caco2 cells at 10 uM up to 120 mins by reverse-phase liquid chromatography with triple-quadrupole tandem mass spectrometry analysis; type: ADME, cell-based; conditions: caco-2, 2 h
BCRP [7] = assay: Apparent permeability from basolateral to apical side of BCRP knockdown human Caco2 cells at 10 uM up to 120 mins by reverse-phase liquid chromatography with triple-quadrupole tandem mass spectrometry analysis; type: ADME, cell-based, Caco-2; procedure, shortened: as §1
[8] = Apparent permeability of the compound in P-gp knockdown human Caco2 cells at 10 uM up to 120 mins by reverse-phase liquid chromatography with triple-quadrupole tandem mass spectrometry analysis; type: ADME, cell-based; conditions: caco-2, 2 h
[9] = Apparent permeability from basolateral to apical side of vector transfected human Caco2 cells at 10 uM up to 120 mins by reverse-phase liquid chromatography with triple-quadrupole tandem mass spectrometry analysis; type: ADME, cell-based; conditions: Caco-2; procedure, shortened: as §1
[10] = Apparent permeability from apical to basolateral side of vector transfected human Caco2 cells at 10 uM up to 120 mins by reverse-phase liquid chromatography with triple-quadrupole tandem mass spectrometry analysis; type: ADME, cell-based; conditions: Caco-2
Procedure, shortened: (§2)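 Caco-2 cells stably carrying lentiviral shRNA against MRP2 or non-targeting shRNA (vector control), kept under 10 µg/mL puromycin, knockdown confirmed by real-time PCR. Cells seeded at 60,000 cells/cm2 on collagen-coated polycarbonate Transwell membranes and grown 3 weeks. HBSS with 10 mM HEPES, 15 mM glucose, pH 7.4. Substrate at 10 µM, dosed apical or basolateral. Receiver sampled at 30, 60, 90, 120 min. Quantified by LC-MS/MS. Papp = VR/(A×C0)×dC/dt.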

MRP2 [11] = assay: Apparent permeability from apical to basolateral side of MRP2 knockdown human Caco2 cells at 10 uM up to 120 mins by reverse-phase liquid chromatography with triple-quadrupole tandem mass spectrometry analysis; type: ADME, cell-based, Caco-2; procedure, shortened: as §2
[12] = Efflux ratio of permeability from […] side in MRP2 knockdown human Caco2 cells at 10 uM up to 120 mins by reverse-phase liquid chromatography with triple-quadrupole tandem mass spectrometry analysis relative to vector transfected cells; type: ADME, cell-based; conditions: caco-2, 2 h; procedure, shortened: as §2
MRP2 [13] = assay: Efflux ratio of permeability from […] side in MRP2 knockdown human Caco2 cells at 10 uM up to 120 mins by reverse-phase liquid chromatography with triple-quadrupole tandem mass spectrometry analysis; type: ADME, cell-based, Caco-2; procedure, shortened: as §2
[14] = Efflux ratio of permeability from […] side in P-gp knockdown human Caco2 cells at 10 uM up to 120 mins by reverse-phase liquid chromatography with triple-quadrupole tandem mass spectrometry analysis; type: ADME, cell-based; conditions: caco-2, 2 h
Procedure, shortened: as §1, with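 “Caco-2 (CRL-2102) stably transduced with lentiviral shRNA against P-gp, BCRP or MRP2, or non-targeting shRNA vector control, kept under 10 µg/mL puromycin. Knockdown” for “Knockdown”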

[15] = Efflux ratio of permeability from […] side in BCRP knockdown human Caco2 cells at 10 uM up to 120 mins by reverse-phase liquid chromatography with triple-quadrupole tandem mass spectrometry analysis relative to vector transfected cells; type: ADME, cell-based; conditions: caco-2, 2 h
Procedure, shortened: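 Efflux ratio (B-A over A-B Papp) measured in shRNA knockdown Caco-2 monolayers and in non-targeting vector-control monolayers, both under puromycin selection. 10 µM compound in HBSSg pH 7.4. Receiver sampled 30–120 min, LC-MS/MS. Each knockdown ratio is expressed as a percentage of the vector-control ratio.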

BCRP [16] = assay: Apparent permeability from apical to basolateral side of BCRP knockdown human Caco2 cells at 10 uM up to 120 mins by reverse-phase liquid chromatography with triple-quadrupole tandem mass spectrometry analysis; type: ADME, cell-based, Caco-2
Procedure, shortened: as §1, with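 “Caco-2 (CRL-2102) stably transduced with lentiviral shRNA against P-gp, BCRP or MRP2, or non-targeting shRNA vector control, kept under 10 µg/mL puromycin. Knockdown” for “Knockdown”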

[17] = Efflux ratio of permeability from […] side in BCRP knockdown human Caco2 cells at 10 uM up to 120 mins by reverse-phase liquid chromatography with triple-quadrupole tandem mass spectrometry analysis; type: ADME, cell-based; conditions: caco-2, 2 h
Procedure, shortened: as §1, with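 “Caco-2 (CRL-2102) stably transduced with lentiviral shRNA against P-gp, BCRP or MRP2, or non-targeting shRNA vector control, kept under 10 µg/mL puromycin. Knockdown” for “Knockdown”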

P-gp [18] = assay: Apparent permeability from apical to basolateral side of P-gp knockdown human Caco2 cells at 10 uM up to 120 mins by reverse-phase liquid chromatography with triple-quadrupole tandem mass spectrometry analysis; type: ADME, cell-based, Caco-2
Procedure, shortened: as §1, with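 “Caco-2 (CRL-2102) stably transduced with lentiviral shRNA against P-gp, BCRP or MRP2, or non-targeting shRNA vector control, kept under 10 µg/mL puromycin. Knockdown” for “Knockdown”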

| Papp [1] | Papp [3] | Km at 2 h ([4]; Caco-2) [µM] | Vmax ([4]; caco-2, 2 h) [pmol/min/cm2] | Papp [6] | Papp [8] | SMILES | Papp B→A at 2 h, 10 µM (MRP2 [2]) [nm/s] | Papp B→A at 2 h, 10 µM (P-gp [5]) [nm/s] | Papp B→A at 2 h, 10 µM (BCRP [7]) [nm/s] | Papp B→A at 2 h, 10 µM [9] [nm/s] | Papp A→B at 2 h, 10 µM [10] [nm/s] | Papp A→B at 2 h, 10 µM (MRP2 [11]) [nm/s] | Ratio [12] [%] | efflux ratio at 2 h, 10 µM (MRP2 [13]) | Ratio [14] | Ratio [15] [%] | Papp A→B at 2 h, 10 µM (BCRP [16]) [nm/s] | Ratio [17] | Papp A→B at 2 h, 10 µM (P-gp [18]) [nm/s] |
| --- | --- | --- | --- | --- | --- | --- | --- | --- | --- | --- | --- | --- | --- | --- | --- | --- | --- | --- | --- |
| permeable | impermeable | 98 | 137 | impermeable | impermeable | CC(C)c1nc(N(C)S(C)(=O)=O)nc(-c2ccc(F)cc2)c1/C=C/[C@@H](O)C[C@@H](O)CC(=O)[O-].CC(C)c1nc(N(C)S(C)(=O)=O)nc(-c2ccc(F)cc2)c1/C=C/[C@@H](O)C[C@@H](O)CC(=O)[O-].[Ca+2] [ROSUVASTATIN CALCIUM] | 66 | 46 | 58 | 141 |  |  |  |  |  |  |  |  |  |
| impermeable | impermeable |  |  | impermeable | impermeable | CC[C@H](C)C(=O)O[C@H]1C[C@@H](C)C=C2C=C[C@H](C)[C@H](CC[C@@H]3C[C@@H](O)CC(=O)O3)[C@H]21 [LOVASTATIN] |  |  |  |  |  |  |  |  |  |  |  |  |  |

Second part, the compound before the results:

| SMILES | Papp [1] | Papp [3] | Km at 2 h ([4]; Caco-2) [µM] | Vmax ([4]; caco-2, 2 h) [pmol/min/cm2] | Papp [6] | Papp [8] | Papp B→A at 2 h, 10 µM (MRP2 [2]) [nm/s] | Papp B→A at 2 h, 10 µM (P-gp [5]) [nm/s] | Papp B→A at 2 h, 10 µM (BCRP [7]) [nm/s] | Papp B→A at 2 h, 10 µM [9] [nm/s] | Papp A→B at 2 h, 10 µM [10] [nm/s] | Papp A→B at 2 h, 10 µM (MRP2 [11]) [nm/s] | Ratio [12] [%] | efflux ratio at 2 h, 10 µM (MRP2 [13]) | Ratio [14] | Ratio [15] [%] | Papp A→B at 2 h, 10 µM (BCRP [16]) [nm/s] | Ratio [17] | Papp A→B at 2 h, 10 µM (P-gp [18]) [nm/s] |
| --- | --- | --- | --- | --- | --- | --- | --- | --- | --- | --- | --- | --- | --- | --- | --- | --- | --- | --- | --- |
| O=C1OC(c2ccc(O)c(S(=O)(=O)[O-])c2)(c2ccc(O)c(S(=O)(=O)[O-])c2)c2c(Br)c(Br)c(Br)c(Br)c21.[Na+].[Na+] [SULFOBROMOPHTHALEIN SODIUM] |  |  |  |  |  |  | 9 |  |  | 14.5 | 0.3 | 3.4 | 5 | 2.6 |  |  |  |  |  |
| C[C@H]1O[C@@H](O[C@H]2[C@@H](O)C[C@H](O[C@H]3[C@@H](O)C[C@H](O[C@H]4CC[C@@]5(C)[C@H](CC[C@@H]6[C@@H]5C[C@@H](O)[C@]5(C)[C@@H](C7=CC(=O)OC7)CC[C@]65O)C4)O[C@@H]3C)O[C@@H]2C)C[C@H](O)[C@@H]1O [DIGOXIN] |  |  |  |  |  |  | 190 | 118 | 94.6 | 201 | 11.4 |  | 121 | 21.4 | 7.4 | 100 | 5.4 | 17.7 | 15.9 |
| CC(C)n1c(/C=C/C(O)CC(O)CC(=O)[O-])c(-c2ccc(F)cc2)c2ccccc21.[Na+] (racemic) [FLUVASTATIN SODIUM] | permeable | impermeable |  |  | impermeable | impermeable | 482 | 253 | 573 | 961 |  |  |  |  |  |  |  |  |  |
| C[C@]12CC[C@@H]3c4ccc(OS(=O)(=O)O)cc4CC[C@H]3[C@@H]1CCC2=O [ESTRONE SULFURIC ACID] |  |  |  |  |  |  | 335 | 229 | 105 | 272 | 5.7 | 5.4 | 128 | 62.2 | 43.6 | 21 | 10.3 | 10.2 | 5.2 |
